ChEMBL document CHEMBL3621156, “Discovery of Novel Isatin-Based p53 Inducers” (ACS Med Chem Lett, 2015)
Active and inactive are the calls of the source. No cut-off for these calls is given here.

Assays:
[1] = Chemical stability of the compound assessed as compound hydrolysis at 50 uM in Opti-Mem solution incubated for 12 hrs at pH 7.5 at 37 degC by UV-visible spectrometry; assay type: physicochemical; settings: buffer, pH 7.5, 12 h
[2] = Chemical stability of the compound assessed as compound hydrolysis at 50 uM in HEPES buffer incubated for 12 hrs at pH 7.5 at 37 degC by UV-visible spectrometry; assay type: physicochemical; settings: pH 7.5, 12 h
How it was run: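 Hydrolysis followed by UV−vis spectrometry after incubation for 12 h at pH 7.5 and 37 °C.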

U2OS [3] = experiment: Activation of p53 in human U2OS cells assessed as increase of MDM2 expression at 0.5 uM after 12 hrs by Western blotting; assay type: cell-based
[4] = target: Cellular tumor antigen p53 (Homo sapiens) (UniProt P04637); experiment: Stabilization of p53 in human U2OS cells assessed as intracellular p53 level at 0.5 uM after 12 hrs by Western blotting; assay type: cell-based
Chain of Cellular tumor antigen p53 (Homo sapiens) (P04637 whole entry, looked up): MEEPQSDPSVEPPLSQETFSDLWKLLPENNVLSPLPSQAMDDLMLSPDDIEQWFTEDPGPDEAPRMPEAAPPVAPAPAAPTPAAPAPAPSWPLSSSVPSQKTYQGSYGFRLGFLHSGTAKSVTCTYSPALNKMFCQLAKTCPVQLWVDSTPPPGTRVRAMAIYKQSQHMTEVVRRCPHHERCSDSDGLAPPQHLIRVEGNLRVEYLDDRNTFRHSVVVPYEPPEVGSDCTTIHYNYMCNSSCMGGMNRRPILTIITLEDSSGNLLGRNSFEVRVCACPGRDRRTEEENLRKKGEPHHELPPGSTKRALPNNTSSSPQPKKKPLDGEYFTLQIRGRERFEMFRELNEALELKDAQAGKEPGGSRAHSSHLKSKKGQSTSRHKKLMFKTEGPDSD

U2OS [5] = experiment: Cytotoxicity against human U2OS cells expressing p53 assessed as number of cells by Hoechst stain staining relative to Nutlin-3; assay type: functional
How it was run: (§1)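 p53+ and p53− cells treated, then Hoechst-stained; surviving cells counted. The value is the ratio of compound effect to Nutlin-3 effect, which is set as 1.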

U2OS [6] = experiment: Cytotoxicity against human p53 deficient U2OS cells assessed as number of cells by Hoechst stain staining relative to Nutlin-3; assay type: functional; how it was run: as §1
U2OS [7] = experiment: Activation of p53 in human U2OS cells expressing EGFP assessed as increase of EGFP expression at 2.5 uM after 48 hrs relative to Nutlin-3; assay type: cell-based
How it was run: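 U2OS-pLV cells carrying an integrated p53-responsive EGFP reporter; compounds at 2.5 μM for 48 h. Read-out is the percentage of EGFP-positive cells, counted by high-content screening. The value is the ratio to the response with Nutlin-3, which is set as 1.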

U2OS [8] = experiment: Activation of p53 in human U2OS cells assessed as increase of MDM2 expression at 2.5 uM after 12 hrs by Western blotting; assay type: cell-based

| Structure (SMILES) | Ratio (U2OS [5]) | Ratio (U2OS [6]) | Ratio (U2OS [7]) | also measured |
| --- | --- | --- | --- | --- |
| O=C1C(=O)N(CN2CCN(c3ccccc3)CC2)c2ccccc21 | – | – | – | Stability [1]: Unstable; Stability [2]: Unstable |
| COc1cccc2c1C(=O)c1c(O)c3c(c(O)c1C2=O)C[C@@](O)(C(=O)CO)C[C@@H]3O[C@H]1C[C@H](N)[C@H](O)[C@H](C)O1 | – | – | – | Activity (U2OS [3]): inactive; Activity [4]: Active |
| O=C(NCc1ccccc1)c1ccc(/N=C2\C(=O)N(CN3CCN(c4ccccc4F)CC3)c3ccccc32)cc1 | 0.11 | 0.24 | 3.6 | – |
| O=C(NCc1ccccc1)c1ccc(/N=C2\C(=O)N(CN3CCC(Cc4ccccc4)CC3)c3ccccc32)cc1 | 0.14 | 0.32 | 4.9 | – |
| O=C1Nc2ccccc2/C1=N/c1ccc(C(=O)NCc2ccccc2)cc1 | – | – | – | Stability [1]: Unstable; Stability [2]: Unstable |
| CN(Cc1ccccc1)CN1C(=O)/C(=N\c2ccc(C(=O)NCc3ccccc3)cc2)c2ccccc21 | 0.14 | 0.41 | 3.1 | – |
| C[C@H](NC(=O)c1ccc(/N=C2\C(=O)N(CN3CCN(Cc4ccccc4)CC3)c3ccccc32)cc1)c1ccccc1 | 0.04 | 0.27 | 8.7 | – |
| COc1ccc(C2=N[C@@H](c3ccc(Cl)cc3)[C@@H](c3ccc(Cl)cc3)N2C(=O)N2CCNC(=O)C2)c(OC(C)C)c1 | – | – | – | Activity (U2OS [8]): inactive |
| O=C(NCc1ccccc1)c1ccc(/N=C2\C(=O)N(CN3CCN(Cc4ccccc4)CC3)c3ccccc32)cc1 | 0.1 | 0.19 | 4.2 | – |
| O=C(NCc1ccccc1)c1ccc(/N=C2\C(=O)N(CN3CCN(c4ccccc4)CC3)c3ccccc32)cc1 | 0.22 | 0.4 | 3.9 | Activity (U2OS [8]): inactive |
